Source: ChEMBL document CHEMBL2346557 (Bioorg Med Chem, 2013)
Calls of active or inactive are those of the source. The rule behind the calls is not given here.

How the values were obtained:
[1] = biological target: T1, Glucocorticoid receptor (Mus musculus) (UniProt P06537); assay: Induction of glucocorticoid receptor nuclear translocation in mouse C2C12 cells at 1 x 10^-5 to 1.69 x 10^-10 M by chemiluminescence assay relative to control; format: cell-based
T1 sequence (whole entry): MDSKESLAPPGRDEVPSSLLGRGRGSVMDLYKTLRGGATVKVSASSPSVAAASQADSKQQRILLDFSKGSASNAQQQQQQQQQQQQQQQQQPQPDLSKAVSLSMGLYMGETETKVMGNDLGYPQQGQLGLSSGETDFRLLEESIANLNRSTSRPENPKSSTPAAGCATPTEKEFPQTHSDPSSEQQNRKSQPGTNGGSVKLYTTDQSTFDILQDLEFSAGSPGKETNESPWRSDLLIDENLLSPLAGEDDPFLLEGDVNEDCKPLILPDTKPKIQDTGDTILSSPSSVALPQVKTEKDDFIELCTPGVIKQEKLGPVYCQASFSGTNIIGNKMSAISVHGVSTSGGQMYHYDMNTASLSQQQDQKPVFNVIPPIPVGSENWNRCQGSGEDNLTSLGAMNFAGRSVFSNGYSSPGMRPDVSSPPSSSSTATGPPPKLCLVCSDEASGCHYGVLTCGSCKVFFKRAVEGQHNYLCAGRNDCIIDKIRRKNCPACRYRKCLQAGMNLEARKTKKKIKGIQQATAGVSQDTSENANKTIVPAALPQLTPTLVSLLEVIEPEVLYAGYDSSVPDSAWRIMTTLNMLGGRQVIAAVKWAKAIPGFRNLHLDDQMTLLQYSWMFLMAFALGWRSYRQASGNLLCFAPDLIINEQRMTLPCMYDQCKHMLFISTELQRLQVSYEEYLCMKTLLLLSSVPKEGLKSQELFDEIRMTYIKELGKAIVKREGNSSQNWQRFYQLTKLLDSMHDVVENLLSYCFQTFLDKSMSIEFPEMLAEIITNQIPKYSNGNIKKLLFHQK
Outline: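 GR nuclear translocation measured by DiscoveRx in PathHunter cells using enzyme-fragment complementation. ProLink-tagged GR recruits a nuclear steroid receptor co-activator peptide fused to the enzyme acceptor, giving a chemiluminescent signal.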

[2] = Inhibition of TNFalpha-induced NFkappaB activation in mouse C2C12 cells incubated for 24 hrs prior to TNFalpha induction measured after 24 hrs by luciferase reporter gene assay; format: cell-based
Outline: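 C2C12 myoblasts in growth medium and myotubes in differentiating medium, each stably carrying an NF-κB response element–luciferase reporter. Cells were washed, lysed and luciferase read; TNF-α alone was set as 100%. IC50 was calculated. SD shown.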

[3] = biological target: T2, Glucocorticoid receptor (Homo sapiens) (UniProt P04150); assay: Transactivation of glucocorticoid receptor in HEK293 cells co-transfected with GRE assessed as induction of GRE-dependent gene expression at 100 ug/ml after 6 hrs by luciferase reporter gene assay; format: cell-based
T2 sequence (whole entry): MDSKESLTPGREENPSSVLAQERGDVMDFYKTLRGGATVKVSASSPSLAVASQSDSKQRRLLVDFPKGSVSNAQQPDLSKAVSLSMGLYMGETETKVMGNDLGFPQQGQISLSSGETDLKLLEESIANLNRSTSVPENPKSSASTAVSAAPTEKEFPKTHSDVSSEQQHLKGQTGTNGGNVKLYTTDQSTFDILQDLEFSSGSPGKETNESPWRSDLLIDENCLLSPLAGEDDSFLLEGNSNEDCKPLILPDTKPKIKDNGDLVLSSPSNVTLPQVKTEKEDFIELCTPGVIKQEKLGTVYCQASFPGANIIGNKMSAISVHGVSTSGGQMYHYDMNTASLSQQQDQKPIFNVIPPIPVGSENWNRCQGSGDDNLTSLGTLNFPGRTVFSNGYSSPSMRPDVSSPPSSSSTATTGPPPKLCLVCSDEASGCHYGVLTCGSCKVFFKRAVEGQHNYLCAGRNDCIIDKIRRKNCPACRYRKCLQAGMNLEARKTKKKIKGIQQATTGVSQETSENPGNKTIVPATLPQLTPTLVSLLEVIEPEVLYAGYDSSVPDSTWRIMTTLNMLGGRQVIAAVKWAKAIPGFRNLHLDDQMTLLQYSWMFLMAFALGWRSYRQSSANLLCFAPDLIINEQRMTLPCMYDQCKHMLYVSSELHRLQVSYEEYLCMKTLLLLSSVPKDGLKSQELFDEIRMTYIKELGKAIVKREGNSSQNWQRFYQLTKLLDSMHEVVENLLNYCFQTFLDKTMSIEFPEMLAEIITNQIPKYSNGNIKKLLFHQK
Outline: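 HEK-293 cells stably transfected with a GRE-driven luciferase reporter were exposed to drug at 0.01–100 μg/ml for 6 h. Cells were washed with PBS and lysed, and luciferase activity was measured by luminometer.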

[4] = tested on: C2C12; assay: Cytotoxicity against mouse C2C12 cells assessed as cell viability at 0.01 to 100 ug/mL after 24 hrs by MTT assay; format: cell-based; conditions: c2c12, 24 h
Outline: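 MTT viability run on C2C12 cells grown and treated alongside the NF-κB reporter plates, with drug at 0.01–100 µg/ml and DMSO vehicle. Viability is expressed as percent of untreated cells. A one-way repeated-measures ANOVA tested for a concentration effect.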

[5] = AUClast in CD1 mouse at 10 mg/kg, iv; format: ADME, organism-based; design: time 0 - last, dose 10 mg/kg, route intravenous; conditions: plasma
Outline: (§1)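 CD1 mice (n = 3 per compound) given 10 mg/kg as a single tail-vein injection in a pH 7.0 solution of 10% ethanol plus PEG400 (some compounds also with 10% DMSO). Blood was sampled at 0, 5, 15 and 30 min and 1, 2, 4, 8 and 24 h. Parameters were derived from the plasma concentration–time profiles.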

[6] = Clearance in CD1 mouse at 10 mg/kg, iv; format: ADME, organism-based; design: dose 10 mg/kg, route intravenous; conditions: in vivo; outline: as §1
[7] = tested on: Mus musculus; assay: Oral bioavailability in CD1 mouse at 50 mg/kg; format: ADME, organism-based; conditions: in vivo
Outline: (§2)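 CD1 mice (n = 3 per compound) were dosed orally at 50 mg/kg as an aqueous emulsion in 30% Labrafil. Blood was drawn at 0, 5, 15 and 30 min and 1, 2, 4, 8 and 24 h. Bioavailability and other parameters were calculated from the plasma profiles and compared against the intravenous arm.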

[8] = Tmax in CD1 mouse at 50 mg/kg, po; format: ADME, organism-based; design: dose 50 mg/kg, route oral; conditions: in vivo; outline: as §2
[9] = tested on: Liver microsomes; assay: Metabolic stability in rat liver microsomes at 2 uM measured at 1 hr; format: ADME, Microsome
Outline: (§3)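 Liver microsomes (human, or male monkey, dog, rat or mouse) at 0.5 mg/mL final with 2 µM compound, 5 mM MgCl2 and 5 mM PBS. The reaction was started with 1 mM NADPH and run at 37 °C. Verapamil was the positive control; water replaced NADPH in the negative control. Read-out was percent parent remaining at 1 h.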

[10] = AUClast in CD1 mouse at 50 mg/kg, po; format: ADME, organism-based; design: time 0 - last, dose 50 mg/kg, route oral; conditions: plasma; outline: as §2
[11] = tested on: Mus musculus; assay: Total unbound AUC (0 to infinity) in CD1 mouse at 50 mg/kg, po; format: ADME, organism-based; design: dose 50 mg/kg, route oral; conditions: in vivo
[12] = Metabolic stability in monkey liver microsomes assessed as compound remaining at 2 uM measured at 1 hr; format: ADME, Macaca mulatta, Microsome; conditions: rhesus monkey, read-out: Stability; outline: as §3
[13] = Terminal half life in CD1 mouse at 50 mg/kg, po; format: ADME, organism-based; design: dose 50 mg/kg, route oral; conditions: in vivo, read-out: beta t1/2 (converted); outline: as §2
[14] = Metabolic stability in mouse liver microsomes assessed as compound remaining at 2 uM measured at 1 hr; format: ADME, Microsome; conditions: read-out: Stability; outline: as §3
[15] = Tmax in CD1 mouse at 10 mg/kg, iv; format: ADME, organism-based; design: dose 10 mg/kg, route intravenous; conditions: in vivo; outline: as §1
[16] = tested on: Mus musculus; assay: Total unbound Cmax in CD1 mouse at 10 mg/kg, iv; format: ADME, organism-based; design: dose 10 mg/kg, route intravenous; conditions: in vivo
[17] = Mean residence time in CD1 mouse at 10 mg/kg, iv; format: ADME, organism-based; design: dose 10 mg/kg, route intravenous; conditions: in vivo; outline: as §1
[18] = Metabolic stability in dog liver microsomes assessed as compound remaining at 2 uM measured at 1 hr; format: ADME, Canis lupus familiaris, Microsome; conditions: read-out: Stability; outline: as §3
[19] = Metabolic stability in human liver microsomes assessed as compound remaining at 2 uM measured at 1 hr; format: ADME, Microsome; conditions: read-out: Stability; outline: as §3
[20] = Volume of distribution at steady state in CD1 mouse at 10 mg/kg, iv; format: ADME, organism-based; design: dose 10 mg/kg, route intravenous; conditions: in vivo, read-out: Vdss; outline: as §1
[21] = Terminal half life in CD1 mouse at 10 mg/kg, iv; format: ADME, organism-based; design: dose 10 mg/kg, route intravenous; conditions: in vivo, read-out: beta t1/2 (converted); outline: as §1
[22] = tested on: Mus musculus; assay: Total unbound AUC (0 to infinity) in CD1 mouse at 10 mg/kg, iv; format: ADME, organism-based; design: dose 10 mg/kg, route intravenous; conditions: in vivo
[23] = tested on: Mus musculus; assay: Total unbound Cmax in CD1 mouse at 50 mg/kg, po; format: ADME, organism-based; design: dose 50 mg/kg, route oral; conditions: in vivo

Row | Activity [1] [%] | EC50 [2] [nM] | SMILES | Activity [4] | other results
1 | 24.7 | 1850 | C[C@]12CCC(=O)C=C1CC[C@@H]1C2=CC[C@@]2(C)[C@H]1CC[C@]2(O)C(=O)CN1CCCC1 | – | –
2 | 51.5 | – | CC(=O)OCC(=O)[C@@]1(O)CC[C@H]2[C@@H]3CCC4=CC(=O)CC[C@]4(C)C3=CC[C@@]21C | – | Activity [3]: inactive
3 | 28.7 | 1740 | C[C@]12CCC(=O)C=C1CC[C@@H]1C2=CC[C@@]2(C)[C@H]1CC[C@]2(O)C(=O)CN1CCOCC1 | – | –
4 | 14.7 | > 10000 | C[C@@H]1C[C@H]2[C@@H]3CCC4=CC(=O)CC[C@]4(C)C3=CC[C@]2(C)[C@H]1C(=O)CN1CCN(C)CC1 | Non-toxic | –
5 | 44.5 | – | C[C@H]1C[C@H]2[C@@H]3CCC4=CC(=O)C=C[C@]4(C)C3=CC[C@]2(C)[C@@]1(O)C(=O)CO | Non-toxic | –
6 | 37.7 | 723 | CCCN(CCC)CC(=O)[C@H]1[C@H](C)C[C@H]2[C@@H]3CCC4=CC(=O)CC[C@]4(C)C3=CC[C@@]21C | Non-toxic | –
7 | 6.9 | > 10000 | CCCC[C@@H]1C[C@H]2[C@@H]3CCC4=CC(=O)C=C[C@]4(C)C3=CC[C@]2(C)[C@H]1C(=O)CO | Toxic | –
8 | 22.7 | 5240 | C[C@@H]1C[C@H]2[C@@H]3CCC4=CC(=O)CC[C@]4(C)C3=CC[C@]2(C)[C@H]1C(=O)CN1CCOCC1 | Non-toxic | –
9 | 23.5 | 5780 | CN1CCN(CC(=O)[C@@]2(O)CC[C@H]3[C@@H]4CCC5=CC(=O)CC[C@]5(C)C4=CC[C@@]32C)CC1 | – | –
10 | 27 | 89.5 | CC[C@@H]1C[C@H]2[C@@H]3CCC4=CC(=O)C=C[C@]4(C)C3=CC[C@]2(C)[C@H]1C(=O)CO | Toxic | –
11 | 21.8 | – | CCCN(CCC)CC(=O)[C@@]1(O)CC[C@H]2[C@@H]3CCC4=CC(=O)CC[C@]4(C)C3=CC[C@@]21C | – | –
12 | 19.9 | – | C[C@@H]1C[C@H]2[C@@H]3CCC4=CC(=O)CC[C@]4(C)C3=CC[C@]2(C)[C@H]1C(=O)CN1CCCC1 | Non-toxic | –
13 | 8.5 | > 10000 | CCCC[C@@H]1C[C@H]2[C@@H]3CCC4=CC(=O)CC[C@]4(C)C3=CC[C@]2(C)[C@H]1C(=O)CO | Toxic | –
14 | 15.3 | – | CC(=O)OCC(=O)C1=CC[C@H]2[C@@H]3CCC4=CC(=O)C=C[C@]4(C)C3=CC[C@]12C | – | –

Row | SMILES | Activity [1] [%] | EC50 [2] [nM] | Activity [4] | other results
15 | C[C@]12CCC(=O)C=C1CC[C@@H]1C2=CC[C@@]2(C)[C@H]1CC[C@]2(O)C(=O)CO | 49.2 | 62.9 | – | –
16 | CC(=O)OCC(=O)[C@H]1[C@H](C)C[C@H]2[C@@H]3CCC4=CC(=O)C=C[C@]4(C)C3=CC[C@@]21C | 48.8 | 54.1 | Non-toxic | Activity [3]: inactive
17 | C[C@@H]1C[C@H]2[C@@H]3CCC4=CC(=O)C=C[C@]4(C)C3=CC[C@]2(C)[C@H]1C(=O)CO | 54.2 | 56.4 | Non-toxic | AUC(0-t) [5]: 3450 ng·h/mL; clearance [6]: 48.2 mL/min/kg; F [7]: 128%; Tmax [8]: 60 min; Stability [9]: Unstable; AUC(0-t) [10]: 22000 ng·h/mL; fAUC [11]: 22031 ng·h/mL; remaining at 1 h, 2 µM [12]: ≥ 80%; Activity [3]: inactive; half-life [13]: 39.5 min; remaining at 1 h, 2 µM [14]: 34%; Tmax [15]: 5 min; fCmax [16]: 8637 ng/mL; MRT [17]: 17.3 min; remaining at 1 h, 2 µM [18]: ≥ 80%; remaining at 1 h, 2 µM [19]: ≥ 80%; Vd [20]: 0.874 L/kg; half-life [21]: 40 min; fAUC [22]: 3457 ng·h/mL; fCmax [23]: 10203 ng/mL
18 | C[C@]12C=CC(=O)C=C1CC[C@@H]1C2=CC[C@]2(C)C(C(=O)CO)=CC[C@@H]12 | 16.7 | 495 | – | –
19 | C[C@]12C=CC(=O)C=C1CC[C@@H]1C2=CC[C@@]2(C)[C@H]1CC[C@]2(O)C(=O)CO | 57.6 | 129 | – | –
